Measured values as given in publication PMC7004090 (Clinical Pharmacology in Drug Development, 2019).
Read-outs that look alike come from different tables or passages of the source.

Tests used:
[1] = system: bone turnover markers (P1NP, OC, serum NTX, CTX, urine NTX); experiment: Changes in trough values of bone turnover markers; type: in vivo, human; conditions: for GMRs (trough to baseline) of serum P1NP and serum OC: 6 weeks, then steady until day 43; for GMRs (trough to baseline) of serum NTX, serum CTX, and urine NTX: after the 6-week treatments
How it was run: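 Healthy postmenopausal women received sc synthetic human PTH 1-34 or saline placebo for 6 weeks. Markers were sampled pre-dose on days 1, 8, 15, 22, 29 and 36 and on day 43. Serum P1NP and CTX were measured by ECLIA, OC by IRMA, serum and urine NTX by ELISA; CTX only on days 1, 8, 29 and 43. Samples were assayed centrally. GMR of log-transformed trough to baseline, with 95% CI, by ANOVA per group.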

[2] = system: healthy Japanese postmenopausal women; experiment: Safety: incidence of adverse events; type: in vivo, human; conditions: 6 weeks, n = 20
How it was run: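 Randomized, single-blind, saline placebo-controlled trial in healthy Japanese postmenopausal women, with sc dosing for 6 weeks. Adverse events came from self-report, interviews or other tests, with onset, severity, seriousness, outcome and drug relationship recorded. Coding used MedDRA v17.1 preferred terms. Vital signs, 12-lead ECG, haematology, blood biochemistry and urinalysis were also monitored.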

[3] = system: subjects of phase 2b trial; conditions: cited from earlier work
[4] = subjects with severe renal impairment (eGFR 15.0–29.9 mL/min/1.73 m^2); cited from earlier work
[5] = system: subjects in the safety assessment population; conditions: 24-month open-label once-weekly trial, cited from earlier work
[6] = system: patients with osteoporosis; conditions: TOWER trial, once-weekly 56.5 μg, cited from earlier work
[7] = Plasma teriparatide acetate pharmacokinetics after subcutaneous injection; type: in vivo, human
How it was run: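 Vials were reconstituted in saline at use. 28.2 μg was given sc into the abdomen; 56.5 μg sc into the upper arm, in Cohort 1 with saline at the other site. Plasma was drawn pre-dose and at 0.25–6 h post-dose on days 1 and 36, frozen, and assayed centrally by IRMA (LLOQ 21.46 pg/mL). Noncompartmental parameters; values below LLOQ set to zero for means; arithmetic mean ± SD.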

[8] = Cohort 1 BIW: 28.2 μg twice weekly sc, intervals 3, 4 days
[9] = Cohort 1 QW: 56.5 μg once weekly sc
[10] = Cohort 2 BIW: 28.2 μg twice weekly sc, intervals 2, 5 days
[11] = Cohort 3 BIW: 28.2 μg twice weekly sc, intervals 1, 6 days

Tmax ([7]; human, plasma, sc, 28.2 ug): ≤ 60 min | half-life ([7]; human, plasma, sc, 28.2 ug): 44.3 ± 6.12 min | accumulation of teriparatide acetate in plasma ([7]; multiple dosing of once-weekly 56.5 μg, 6 weeks): no accumulation | AUCinf and Cmax relative to the once-weekly 56.5-μg group ([7]; twice-weekly 28.2-μg groups): approximately half | accumulation in the plasma ([7]; twice-weekly 28.2-μg injection treatment, regardless of dosing intervals, 6 weeks): not observed
Structure (SMILES): CC[C@H](C)[C@H](NC(=O)[C@H](CCC(=O)O)NC(=O)[C@H](CO)NC(=O)[C@@H](NC(=O)[C@@H](N)CO)C(C)C)C(=O)N[C@@H](CCC(N)=O)C(=O)N[C@@H](CC(C)C)C(=O)N[C@@H](CCSC)C(=O)N[C@@H](Cc1cnc[nH]1)C(=O)N[C@@H](CC(N)=O)C(=O)N[C@@H](CC(C)C)C(=O)NCC(=O)N[C@@H](CCCCN)C(=O)N[C@@H](Cc1cnc[nH]1)C(=O)N[C@@H](CC(C)C)C(=O)N[C@@H](CC(N)=O)C(=O)N[C@@H](CO)C(=O)N[C@@H](CCSC)C(=O)N[C@@H](CCC(=O)O)C(=O)N[C@@H](CCCN=C(N)N)C(=O)N[C@H](C(=O)N[C@@H](CCC(=O)O)C(=O)N[C@@H](Cc1c[nH]c2ccccc12)C(=O)N[C@@H](CC(C)C)C(=O)N[C@@H](CCCN=C(N)N)C(=O)N[C@@H](CCCCN)C(=O)N[C@@H](CCCCN)C(=O)N[C@@H](CC(C)C)C(=O)N[C@@H](CCC(N)=O)C(=O)N[C@@H](CC(=O)O)C(=O)N[C@H](C(=O)N[C@@H](Cc1cnc[nH]1)C(=O)N[C@@H](CC(N)=O)C(=O)N[C@@H](Cc1ccccc1)C(=O)O)C(C)C)C(C)C [teriparatide]
GMRs (trough to baseline) of serum P1NP and serum OC ([1]; all 3 twice-weekly 28.2-μg groups): similarly increased to day 29 or day 36 | GMRs (trough to baseline) of serum NTX, serum CTX, and urine NTX ([1]; all twice-weekly 28.2-μg groups): did not increase | GMRs (trough to baseline) of serum P1NP and serum OC ([1]; once-weekly 56.5-μg group): similarly increased to day 29 or day 36 | GMRs (trough to baseline) of serum NTX, serum CTX, and urine NTX ([1]; once-weekly 56.5-μg group): did not increase | Abdominal pain [2, 8]: 0 (0.0) number of subjects (%) | Adverse events, Total [2, 8]: 12 (60.0) number of subjects (%) | Alanine aminotransferase increased [2, 8]: 0 (0.0) number of subjects (%) | Arthralgia [2, 8]: 0 (0.0) number of subjects (%) | Aspartate aminotransferase increased [2, 8]: 0 (0.0) number of subjects (%) | Blood pressure decreased [2, 8]: 0 (0.0) number of subjects (%) | Chest discomfort [2, 8]: 0 (0.0) number of subjects (%) | Constipation [2, 8]: 0 (0.0) number of subjects (%) | Dizziness [2, 8]: 1 (5.0) number of subjects (%) | Dyspepsia [2, 8]: 1 (5.0) number of subjects (%) | Feeling abnormal [2, 8]: 0 (0.0) number of subjects (%) | Fractured coccyx [2, 8]: 1 (5.0) number of subjects (%) | Gamma-glutamyltransferase increased [2, 8]: 0 (0.0) number of subjects (%) | Headache [2, 8]: 5 (25.0) number of subjects (%) | Injection site erythema [2, 8]: 2 (10.0) number of subjects (%) | Malaise [2, 8]: 2 (10.0) number of subjects (%) | Nasopharyngitis [2, 8]: 0 (0.0) number of subjects (%) | Nausea [2, 8]: 9 (45.0) number of subjects (%) | Pruritus [2, 8]: 0 (0.0) number of subjects (%) | Rash [2, 8]: 0 (0.0) number of subjects (%) | Somnolence [2, 8]: 0 (0.0) number of subjects (%) | Vomiting [2, 8]: 4 (20.0) number of subjects (%) | Abdominal pain [2, 9]: 0 (0.0) number of subjects (%) | Adverse events, Total [2, 9]: 18 (90.0) number of subjects (%) | Alanine aminotransferase increased [2, 9]: 2 (10.0) number of subjects (%) | Arthralgia [2, 9]: 1 (5.0) number of subjects (%) | Aspartate aminotransferase increased [2, 9]: 1 (5.0) number of subjects (%) | Blood pressure decreased [2, 9]: 1 (5.0) number of subjects (%) | Chest discomfort [2, 9]: 0 (0.0) number of subjects (%) | Constipation [2, 9]: 1 (5.0) number of subjects (%) | Dizziness [2, 9]: 3 (15.0) number of subjects (%) | Dyspepsia [2, 9]: 0 (0.0) number of subjects (%) | Feeling abnormal [2, 9]: 0 (0.0) number of subjects (%) | Fractured coccyx [2, 9]: 0 (0.0) number of subjects (%) | Gamma-glutamyltransferase increased [2, 9]: 1 (5.0) number of subjects (%) | Headache [2, 9]: 15 (75.0) number of subjects (%) | Injection site erythema [2, 9]: 2 (10.0) number of subjects (%) | Malaise [2, 9]: 4 (20.0) number of subjects (%) | Nasopharyngitis [2, 9]: 0 (0.0) number of subjects (%) | Nausea [2, 9]: 18 (90.0) number of subjects (%) | Pruritus [2, 9]: 0 (0.0) number of subjects (%) | Rash [2, 9]: 0 (0.0) number of subjects (%) | Somnolence [2, 9]: 1 (5.0) number of subjects (%) | Vomiting [2, 9]: 14 (70.0) number of subjects (%) | Abdominal pain [2, 10]: 1 (5.0) number of subjects (%) | Adverse events, Total [2, 10]: 12 (60.0) number of subjects (%) | Alanine aminotransferase increased [2, 10]: 0 (0.0) number of subjects (%) | Arthralgia [2, 10]: 0 (0.0) number of subjects (%) | Aspartate aminotransferase increased [2, 10]: 0 (0.0) number of subjects (%) | Blood pressure decreased [2, 10]: 0 (0.0) number of subjects (%) | Chest discomfort [2, 10]: 1 (5.0) number of subjects (%) | Constipation [2, 10]: 0 (0.0) number of subjects (%) | Dizziness [2, 10]: 0 (0.0) number of subjects (%) | Dyspepsia [2, 10]: 0 (0.0) number of subjects (%) | Feeling abnormal [2, 10]: 1 (5.0) number of subjects (%) | Fractured coccyx [2, 10]: 0 (0.0) number of subjects (%) | Gamma-glutamyltransferase increased [2, 10]: 0 (0.0) number of subjects (%) | Headache [2, 10]: 4 (20.0) number of subjects (%) | Injection site erythema [2, 10]: 3 (15.0) number of subjects (%) | Malaise [2, 10]: 0 (0.0) number of subjects (%) | Nasopharyngitis [2, 10]: 1 (5.0) number of subjects (%) | Nausea [2, 10]: 10 (50.0) number of subjects (%) | Pruritus [2, 10]: 0 (0.0) number of subjects (%) | Rash [2, 10]: 0 (0.0) number of subjects (%) | Somnolence [2, 10]: 0 (0.0) number of subjects (%) | Vomiting [2, 10]: 5 (25.0) number of subjects (%) | Abdominal pain [2, 11]: 0 (0.0) number of subjects (%) | Adverse events, Total [2, 11]: 16 (80.0) number of subjects (%) | Alanine aminotransferase increased [2, 11]: 0 (0.0) number of subjects (%) | Arthralgia [2, 11]: 0 (0.0) number of subjects (%) | Aspartate aminotransferase increased [2, 11]: 0 (0.0) number of subjects (%) | Blood pressure decreased [2, 11]: 0 (0.0) number of subjects (%) | Chest discomfort [2, 11]: 0 (0.0) number of subjects (%) | Constipation [2, 11]: 0 (0.0) number of subjects (%) | Dizziness [2, 11]: 0 (0.0) number of subjects (%) | Dyspepsia [2, 11]: 0 (0.0) number of subjects (%) | Feeling abnormal [2, 11]: 0 (0.0) number of subjects (%) | Fractured coccyx [2, 11]: 0 (0.0) number of subjects (%) | Gamma-glutamyltransferase increased [2, 11]: 0 (0.0) number of subjects (%) | Headache [2, 11]: 6 (30.0) number of subjects (%) | Injection site erythema [2, 11]: 13 (65.0) number of subjects (%) | Malaise [2, 11]: 0 (0.0) number of subjects (%) | Nasopharyngitis [2, 11]: 0 (0.0) number of subjects (%) | Nausea [2, 11]: 10 (50.0) number of subjects (%) | Pruritus [2, 11]: 1 (5.0) number of subjects (%) | Rash [2, 11]: 1 (5.0) number of subjects (%) | Somnolence [2, 11]: 0 (0.0) number of subjects (%) | Vomiting [2, 11]: 6 (30.0) number of subjects (%) | Incidence of adverse events ([3]; once-weekly 14.1-μg dosing group, 14 of 73 subjects): 19.2% | frequency of nausea ([3]; once-weekly 14.1-μg group, 4 of 73 patients): 5.5% | Incidence of adverse events ([3]; once-weekly 28.2-μg dosing group, 14 of 75): 18.7% | frequency of nausea ([3]; once-weekly 28.2-μg group, 7 of 75): 9.3% | Incidence of adverse events ([3]; once-weekly 56.5-μg dosing group, 30 of 72): 41.7% | frequency of nausea ([3]; once-weekly 56.5-μg group, 15 of 72): 20.8% | elimination half-life [4]: significantly prolonged | adverse events, subjects affected ([5]; 181 of 189 subjects): 95.8% | abdominal discomfort ([5]; n = 25 of 189): 13.2% | Malaise ([5]; n = 33 of 189): 17.5% | Headache ([5]; n = 37 of 189): 19.6% | Vomiting ([5]; n = 42 of 189): 22.2% | Nausea ([5]; n = 69 of 189): 36.5% | adverse events, subjects affected ([6]; 271 of 290 subjects): 93.4% | Malaise ([6]; n = 21 of 290): 7.2% | abdominal discomfort ([6]; n = 22 of 290): 7.6% | Vomiting ([6]; n = 33 of 290): 11.4% | Headache ([6]; n = 39 of 290): 13.4% | Nausea ([6]; n = 59 of 290): 20.3%
